Values after ≈ are worked out from the molar mass of the structure shown.
Legend:
Assay type in all cases: functional
Pseudomonas aeruginosa = experiment: In vitro antibacterial activity against clinical isolates of Pseudomonas aeruginosa 2437 (gram negative) by agar dilution assay.
Outline: (§1)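 Agar dilution on Isosensitest agar; compound incorporated by twofold serial dilution. Overnight broth cultures delivered by multipoint inoculator at 10⁵ CFU per point. Plates read after 18 h at 37 °C. MIC taken as the lowest concentration giving complete growth inhibition.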

Klebsiella pneumoniae = experiment: In vitro antibacterial activity against clinical isolates of Klebsiella pneumoniae-4 (gram negative) by agar dilution assay.; outline: as §1
Staphylococcus aureus = experiment: In vitro antibacterial activity against clinical isolates of Staphylococcus aureus 18773 (gram-positive) by agar dilution assay.; outline: as §1
Enterobacter cloacae = experiment: In vitro antibacterial activity against clinical isolates of Enterobacter cloacae 041 (gram negative) by agar dilution assay.; outline: as §1
Morganella morganii = experiment: In vitro antibacterial activity against clinical isolates of Proteus morganii 27 (gram negative) by agar dilution assay.; outline: as §1
Escherichia coli = experiment: In vitro antibacterial activity against clinical isolates of Escherichia coli 15 (gram negative) by agar dilution assay.; outline: as §1

With `CC1CN(c2c(F)cc3c(=O)c(C(=O)O)cn4c3c2SCC4)CC(C)N1` (centres undefined) the MIC (Pseudomonas aeruginosa) was 100 µg/mL (≈ 265 µM), the MIC (Klebsiella pneumoniae) was 6.25 µg/mL (≈ 16.6 µM) and the MIC (Staphylococcus aureus) was 3.12 µg/mL (≈ 8.27 µM). It also gave an MIC (Enterobacter cloacae) of 3.12 µg/mL (≈ 8.27 µM), an MIC (Morganella morganii) of 25 µg/mL (≈ 66.2 µM) and an MIC (Escherichia coli) of 6.25 µg/mL (≈ 16.6 µM).
For `O=C(O)c1cn2c3c(c(Cl)c(F)cc3c1=O)S(=O)(=O)CC2`, the MIC (Escherichia coli) was > 50 µg/mL.
`O=C(O)c1cn2c3c(c(N4CCN(C(=O)C(F)(F)F)CC4)c(F)cc3c1=O)SCC2` was tested, and the MIC (Pseudomonas aeruginosa) was 12.5 µg/mL (≈ 28.1 µM), the MIC (Klebsiella pneumoniae) was < 0.39 µg/mL and the MIC (Staphylococcus aureus) was 1.56 µg/mL (≈ 3.5 µM). The MIC (Enterobacter cloacae) was < 0.39 µg/mL, the MIC (Morganella morganii) was 1.56 µg/mL (≈ 3.5 µM) and the MIC (Escherichia coli) was < 0.39 µg/mL.
`O=C(O)c1cn2c3c(cc(Cl)cc3c1=O)SCC2` was tested, and the MIC (Pseudomonas aeruginosa) was > 100 µg/mL, the MIC (Klebsiella pneumoniae) was 6.25 µg/mL (≈ 22.2 µM) and the MIC (Staphylococcus aureus) was 25 µg/mL (≈ 88.7 µM). It also gave an MIC (Enterobacter cloacae) of 12.5 µg/mL (≈ 44.4 µM), an MIC (Morganella morganii) of 6.25 µg/mL (≈ 22.2 µM) and an MIC (Escherichia coli) of 3.12 µg/mL (≈ 11.1 µM).
`O=C(O)c1cn2c3c(cc(N4CCN(C(=O)C(F)(F)F)CC4)cc3c1=O)SCC2` was tested, and the MIC (Pseudomonas aeruginosa) was 100 µg/mL (≈ 234 µM), the MIC (Staphylococcus aureus) was 50 µg/mL (≈ 117 µM) and the MIC (Morganella morganii) was > 50 µg/mL. The MIC (Escherichia coli) was > 50 µg/mL.
`CN1CCN(c2cc3c4c(c2)c(=O)c(C(=O)O)cn4CCS3)CC1` was tested, and the MIC (Pseudomonas aeruginosa) was > 100 µg/mL, the MIC (Staphylococcus aureus) was 100 µg/mL (≈ 289 µM) and the MIC (Morganella morganii) was 100 µg/mL (≈ 289 µM). It also gave an MIC (Escherichia coli) of 100 µg/mL (≈ 289 µM).
With `O=C(O)c1cn2c3c(c(N4CCCC4)c(F)cc3c1=O)SCC2` the MIC (Pseudomonas aeruginosa) was 3.12 µg/mL (≈ 9.33 µM), the MIC (Klebsiella pneumoniae) was 1.56 µg/mL (≈ 4.67 µM) and the MIC (Staphylococcus aureus) was < 0.39 µg/mL. It also gave an MIC (Enterobacter cloacae) of 1.56 µg/mL (≈ 4.67 µM), an MIC (Morganella morganii) of 3.12 µg/mL (≈ 9.33 µM) and an MIC (Escherichia coli) of 1.56 µg/mL (≈ 4.67 µM).
`O=C(O)c1cn2c3c(cccc3c1=O)SCC2` was tested, and the MIC (Pseudomonas aeruginosa) was 50 µg/mL (≈ 202 µM), the MIC (Klebsiella pneumoniae) was 25 µg/mL (≈ 101 µM) and the MIC (Staphylococcus aureus) was 25 µg/mL (≈ 101 µM). It also gave an MIC (Enterobacter cloacae) of 25 µg/mL (≈ 101 µM), an MIC (Morganella morganii) of 12.5 µg/mL (≈ 50.6 µM) and an MIC (Escherichia coli) of 6.25 µg/mL (≈ 25.3 µM).
In the case of `O=C(O)c1cn2c3c(c(Cl)c(N4CCCC4)cc3c1=O)SCC2`, the MIC (Pseudomonas aeruginosa) was > 50 µg/mL, the MIC (Klebsiella pneumoniae) was > 50 µg/mL and the MIC (Staphylococcus aureus) was > 50 µg/mL. The MIC (Enterobacter cloacae) was > 50 µg/mL, the MIC (Morganella morganii) was > 50 µg/mL and the MIC (Escherichia coli) was > 50 µg/mL.
`O=C(O)c1cn2c3c(cc(N4CCOCC4)cc3c1=O)SCC2` was tested, and the MIC (Pseudomonas aeruginosa) was 6.25 µg/mL (≈ 18.8 µM), the MIC (Klebsiella pneumoniae) was > 50 µg/mL and the MIC (Staphylococcus aureus) was > 50 µg/mL. For the same compound, the MIC (Enterobacter cloacae) was > 50 µg/mL, the MIC (Morganella morganii) was > 50 µg/mL and the MIC (Escherichia coli) was > 50 µg/mL.
For `O=C(O)c1cn2c3c(cc(F)c(N4CCCC4)c3c1=O)SCC2`, the MIC (Klebsiella pneumoniae) was > 100 µg/mL, the MIC (Staphylococcus aureus) was > 100 µg/mL and the MIC (Escherichia coli) was > 100 µg/mL.
In the case of `O=C(O)c1cn2c3c(cc(N4CCN(Cc5ccccc5)CC4)cc3c1=O)SCC2`, the MIC (Pseudomonas aeruginosa) was > 50 µg/mL, the MIC (Staphylococcus aureus) was 50 µg/mL (≈ 119 µM) and the MIC (Morganella morganii) was > 50 µg/mL. The MIC (Escherichia coli) was 50 µg/mL (≈ 119 µM).
For `O=C(O)c1cn2c3c(cc(N4CCN(CCO)CC4)cc3c1=O)SCC2`, the MIC (Pseudomonas aeruginosa) was > 100 µg/mL, the MIC (Staphylococcus aureus) was 100 µg/mL (≈ 266 µM) and the MIC (Morganella morganii) was > 50 µg/mL. It also gave an MIC (Escherichia coli) of 100 µg/mL (≈ 266 µM).
`O=C(O)c1cn2c3c(cc(F)cc3c1=O)S(=O)(=O)CC2` was tested, and the MIC (Pseudomonas aeruginosa) was > 50 µg/mL, the MIC (Staphylococcus aureus) was > 50 µg/mL and the MIC (Escherichia coli) was 100 µg/mL (≈ 336 µM).
`O=C(O)c1cn2c3c(c(N4CCCC4)c(F)cc3c1=O)S(=O)(=O)CC2` was tested, and the MIC (Pseudomonas aeruginosa) was > 50 µg/mL, the MIC (Klebsiella pneumoniae) was 25 µg/mL (≈ 68.2 µM) and the MIC (Staphylococcus aureus) was 3.12 µg/mL (≈ 8.52 µM). The MIC (Enterobacter cloacae) was 25 µg/mL (≈ 68.2 µM), the MIC (Morganella morganii) was > 50 µg/mL and the MIC (Escherichia coli) was 3.12 µg/mL (≈ 8.52 µM).
`O=C(O)c1cn2c3c(cc(F)c(Cl)c3c1=O)SCC2` was tested, and the MIC (Pseudomonas aeruginosa) was > 50 µg/mL, the MIC (Klebsiella pneumoniae) was > 50 µg/mL and the MIC (Staphylococcus aureus) was > 50 µg/mL. The MIC (Enterobacter cloacae) was > 50 µg/mL, the MIC (Morganella morganii) was > 50 µg/mL and the MIC (Escherichia coli) was > 50 µg/mL.
With `O=C(O)c1cn2c3c(c(Cl)c(F)cc3c1=O)SCC2` the MIC (Pseudomonas aeruginosa) was > 25 µg/mL, the MIC (Klebsiella pneumoniae) was 0.78 µg/mL (≈ 2.6 µM) and the MIC (Staphylococcus aureus) was 0.39 µg/mL (≈ 1.3 µM). The MIC (Enterobacter cloacae) was 0.39 µg/mL (≈ 1.3 µM), the MIC (Morganella morganii) was 6.25 µg/mL (≈ 20.9 µM) and the MIC (Escherichia coli) was 0.39 µg/mL (≈ 1.3 µM).
For `O=C(O)c1cn2c3c(c(N4CCN(CC(F)(F)F)CC4)c(F)cc3c1=O)SCC2`, the MIC (Pseudomonas aeruginosa) was > 50 µg/mL, the MIC (Klebsiella pneumoniae) was > 50 µg/mL and the MIC (Staphylococcus aureus) was 0.39 µg/mL (≈ 0.904 µM). The MIC (Enterobacter cloacae) was > 50 µg/mL, the MIC (Morganella morganii) was > 50 µg/mL and the MIC (Escherichia coli) was > 50 µg/mL.

From ChEMBL document CHEMBL1123921, “Quinolonecarboxylic acids. 2. Synthesis and antibacterial evaluation of 7-oxo-2,3-dihydro-7H-pyrido[1,2,3-de][1,4]benzothiazine-6-carboxylic acids” (J Med Chem, 1987)
